Experimental data: paper PMC4284021 (The Journal of Pharmacy and Pharmacology, 2014)
“And” between values parts separate entries of the source, which are not always exact repeats. Equal entries are not always repeated. “Also recorded” adds a separate entry of the source. Marks after values point to notes of the source that are not given here.

Experiments:
healthy volunteers = settings: doses of up to 1200 mg for 10 days; cited from earlier work
dyslipidemic patients = settings: cited from earlier work
[1] = target: T1, cholesteryl ester transfer protein (CETP) activity (Homo sapiens, UniProt P11597); assay: Serum CETP activity by fluorometric assay in healthy subjects; assay type: in vivo; settings: for CETP activity: Mean % change from baseline (90% CI) / CETP activity: Mean % change vs placebo (90 % CI): trough (predose) day 14
T1 sequence (P11597 18-493): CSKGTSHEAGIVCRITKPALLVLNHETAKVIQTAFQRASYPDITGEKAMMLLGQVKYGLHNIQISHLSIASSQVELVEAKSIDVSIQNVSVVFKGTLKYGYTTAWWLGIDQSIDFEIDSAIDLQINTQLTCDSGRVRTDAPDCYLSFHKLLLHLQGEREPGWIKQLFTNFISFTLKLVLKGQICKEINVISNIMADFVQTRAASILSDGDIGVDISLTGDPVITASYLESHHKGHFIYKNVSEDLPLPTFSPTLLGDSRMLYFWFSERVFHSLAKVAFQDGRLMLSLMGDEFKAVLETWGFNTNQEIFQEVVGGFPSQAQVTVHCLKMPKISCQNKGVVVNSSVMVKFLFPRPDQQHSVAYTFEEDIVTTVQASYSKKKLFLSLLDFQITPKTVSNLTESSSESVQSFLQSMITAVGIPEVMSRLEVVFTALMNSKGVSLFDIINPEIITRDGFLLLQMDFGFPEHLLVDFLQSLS
Outline: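 Serum was sampled at the pharmacokinetic time points, including pre-dose troughs, after once-daily oral dosing (10–600 mg) or placebo. CETP activity was measured by fluorometric assay and expressed as the maximum test-compound-inhibitable activity. Change from baseline was analysed with an Emax dose model (Hill coefficient 1, baseline covariate).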

CETP mass = assay: Serum CETP mass by sandwich ELISA in healthy subjects; assay type: in vivo, human; settings: for CETP mass: Mean % change from baseline (90% CI) / CETP mass: Mean % change vs placebo (90 % CI): trough (predose) day 14
Outline: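 CETP mass was measured in serum by sandwich ELISA. Samples were taken at baseline and on Days 2, 7 and 14 of once-daily oral dosing (10–600 mg) or placebo.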

[2] = Phase 2, nearly 400 dyslipidemic patients

CETP activity: Mean % change from baseline (90% CI) ([1]; 10 mg/day): −14.60 (−22.33, −6.87) % | CETP activity: Mean % change vs placebo (90 % CI) ([1]; 10 mg/day): −16.08 (−23.23, −8.94) ^*** % | trough inhibition of CETP activity ([1]; 100 mg): 65% | CETP activity: Mean % change from baseline (90% CI) ([1]; 100 mg/day): −64.54 (−73.08, −56.00) % | CETP activity: Mean % change vs placebo (90 % CI) ([1]; 100 mg/day): −66.02 (−78.93, −53.11) ^*** % | trough inhibition of CETP activity ([1]; 300 mg): 84% | CETP activity: Mean % change from baseline (90% CI) ([1]; 300 mg/day): −84.26 (−91.34, −77.18) % | CETP activity: Mean % change vs placebo (90 % CI) ([1]; 300 mg/day): −85.74 (−97.43, −74.05) ^*** % | trough inhibition of CETP activity ([1]; 600 mg): 91% and 91.2% | inhibition of CETP activity compared with placebo ([1]; 600 mg, after multiple doses): 93% | CETP activity: Mean % change from baseline (90% CI) ([1]; 600 mg/day): −91.18 (−99.71, −82.66) % | CETP activity: Mean % change vs placebo (90 % CI) ([1]; 600 mg/day): −92.66 (−104.92, −80.41) ^*** %
SMILES: Cc1cc(C)c2c(c1)[C@@H](N(Cc1cc(C(F)(F)F)cc(C(F)(F)F)c1)c1nnn(C)n1)CCCN2C[C@H]1CC[C@H](C(=O)O)CC1 [evacetrapib]
QT interval prolongation (healthy volunteers): no evidence of QT interval prolongation | tolerability (healthy volunteers): well tolerated | tolerability (dyslipidemic patients; 12 weeks, daily doses up to 500 mg monotherapy or 100 mg with a statin): well tolerated | decrease in LDL-C (dyslipidemic patients; [2]): up to 36% | increase in HDL-C levels (dyslipidemic patients; [2]): up to 129% | effects on blood pressure or mineralocorticoid activity (dyslipidemic patients; Phase 2): without having effects | CETP activity after 2-week (336 h) washout ([1]; each dose group): returned to levels at or near baseline; also recorded: returned to baseline levels | CETP mass: Mean % change from baseline (90% CI) (CETP mass; 10 mg/day): 20.18 (9.92, 30.45) % | CETP mass: Mean % change vs placebo (90 % CI) (CETP mass; 10 mg/day): 20.58 (11.28, 29.88) ^*** % | CETP mass: Mean % change from baseline (90% CI) (CETP mass; 100 mg/day): 95.77 (82.14, 109.41) % | CETP mass: Mean % change vs placebo (90 % CI) (CETP mass; 100 mg/day): 96.17 (76.37, 115.97) ^*** % | CETP mass: Mean % change from baseline (90% CI) (CETP mass; 300 mg/day): 131.72 (122.10, 141.34) % | CETP mass: Mean % change vs placebo (90 % CI) (CETP mass; 300 mg/day): 132.12 (115.85, 148.38) ^*** % | CETP mass: Mean % change from baseline (90% CI) (CETP mass; 600 mg/day): 145.34 (133.29, 157.39) % | CETP mass: Mean % change vs placebo (90 % CI) (CETP mass; 600 mg/day): 145.73 (128.99, 162.48) ^*** % | CETP mass approximately 2 weeks after the last dose (CETP mass; human, in vivo): returned to levels at or near baseline; also recorded: returned to baseline
